≈ marks a conversion by molar mass, not a printed value.
Legend:
[1] = test system: Escherichia coli; assay: Antimicrobial activity against ESBL producing Escherichia coli 243 isolate; type: functional
[2] = test system: Escherichia coli; assay: Antimicrobial activity against ESBL producing Escherichia coli 321 isolate infected thigh infection model ICR mouse; type: functional, Thigh muscle
In short: (§1)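 Female ICR mice (~25 g) were made neutropenic with cyclophosphamide ip (150 and 100 mg/kg, days −4 and −1) and renally impaired with uranyl nitrate 5 mg/kg ip (day −3). Each thigh got 0.1 ml of 10^5 CFU/ml (or 10^7 for high inoculum) im 2 h pre-therapy. Human-simulated regimens were given sc, three mice per group, for 24 h. Efficacy was the log10 CFU/thigh change versus 0-h controls.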

[3] = test system: Klebsiella pneumoniae; assay: Antimicrobial activity against ESBL producing Klebsiella pneumoniae 270 isolate infected thigh infection model ICR mouse; type: functional, Thigh muscle; in short: as §1
[4] = test system: Klebsiella pneumoniae; assay: Antimicrobial activity against ESBL producing Klebsiella pneumoniae 263 isolate; type: functional
[5] = test system: Klebsiella pneumoniae; assay: Antimicrobial activity against ESBL producing Klebsiella pneumoniae 265 isolate infected thigh infection model ICR mouse; type: functional, Thigh muscle; in short: as §1
[6] = test system: Escherichia coli; assay: Antimicrobial activity against ESBL producing Escherichia coli 285 isolate; type: functional
[7] = test system: Escherichia coli; assay: Antimicrobial activity against ESBL producing Escherichia coli 315 isolate infected thigh infection model ICR mouse; type: functional, Thigh muscle; in short: as §1
[8] = test system: Escherichia coli; assay: Antimicrobial activity against Escherichia coli ATCC 25922 isolate infected thigh infection model ICR mouse; type: functional, Thigh muscle; in short: as §1
[9] = test system: Escherichia coli; assay: Antimicrobial activity against ESBL producing Escherichia coli 320 isolate; type: functional
[10] = test system: Klebsiella pneumoniae; assay: Antimicrobial activity against ESBL producing Klebsiella pneumoniae 230 isolate infected thigh infection model ICR mouse; type: functional, Thigh muscle; in short: as §1
[11] = test system: Klebsiella pneumoniae; assay: Antimicrobial activity against ESBL producing Klebsiella pneumoniae 60 isolate infected thigh infection model ICR mouse; type: functional, Thigh muscle; in short: as §1
[12] = test system: Escherichia coli; assay: Antimicrobial activity against ESBL producing Escherichia coli 311 isolate infected thigh infection model ICR mouse; type: functional, Thigh muscle; in short: as §1
[13] = test system: Escherichia coli; assay: Antimicrobial activity against ESBL producing Escherichia coli 133 isolate; type: functional
[14] = test system: Klebsiella pneumoniae; assay: Antimicrobial activity against ESBL producing Klebsiella pneumoniae 258 isolate; type: functional
[15] = test system: Klebsiella pneumoniae; assay: Antimicrobial activity against ESBL producing Klebsiella pneumoniae 260 isolate; type: functional
[16] = test system: Klebsiella pneumoniae; assay: Antimicrobial activity against ESBL producing Klebsiella pneumoniae 264 isolate; type: functional
[17] = test system: Klebsiella pneumoniae; assay: Antimicrobial activity against ESBL producing Klebsiella pneumoniae 266 isolate; type: functional
[18] = test system: Klebsiella pneumoniae; assay: Antimicrobial activity against ESBL producing Klebsiella pneumoniae 266 isolate infected thigh infection model ICR mouse; type: functional, Thigh muscle; in short: as §1
[19] = test system: Klebsiella pneumoniae; assay: Antimicrobial activity against ESBL producing Klebsiella pneumoniae 255 isolate; type: functional
[20] = test system: Escherichia coli; assay: Antimicrobial activity against ESBL producing Escherichia coli 130 isolate infected thigh infection model ICR mouse; type: functional, Thigh muscle; in short: as §1
[21] = test system: Escherichia coli; assay: Antimicrobial activity against ESBL producing Escherichia coli 133 isolate infected thigh infection model ICR mouse; type: functional, Thigh muscle; in short: as §1
[22] = test system: Klebsiella pneumoniae; assay: Bacteriostasis activity against ESBL producing Klebsiella pneumoniae 262 isolate at 8 ug/ml; type: functional
[23] = test system: Klebsiella pneumoniae; assay: Antimicrobial activity against ESBL producing Klebsiella pneumoniae 254 isolate; type: functional
[24] = test system: Escherichia coli; assay: Antimicrobial activity against ESBL producing Escherichia coli 118 isolate; type: functional
[25] = test system: Escherichia coli; assay: Antimicrobial activity against ESBL producing Escherichia coli 285 isolate infected thigh infection model ICR mouse; type: functional, Thigh muscle; in short: as §1
[26] = test system: Klebsiella pneumoniae; assay: Antimicrobial activity against ESBL producing Klebsiella pneumoniae 101 isolate; type: functional
[27] = test system: Klebsiella pneumoniae; assay: Antimicrobial activity against ESBL producing Klebsiella pneumoniae 261 isolate; type: functional
[28] = test system: Escherichia coli; assay: Antimicrobial activity against ESBL producing Escherichia coli 322 isolate infected thigh infection model ICR mouse; type: functional, Thigh muscle; in short: as §1
[29] = test system: Klebsiella pneumoniae; assay: Antimicrobial activity against ESBL producing Klebsiella pneumoniae 262 isolate; type: functional
[30] = test system: Escherichia coli; assay: Antimicrobial activity against ESBL producing Escherichia coli 321 isolate; type: functional
[31] = test system: Escherichia coli; assay: Antimicrobial activity against Escherichia coli 120 isolate; type: functional
[32] = test system: Klebsiella pneumoniae; assay: Antimicrobial activity against ESBL producing Klebsiella pneumoniae 270 isolate; type: functional
[33] = test system: Klebsiella pneumoniae; assay: Antimicrobial activity against ESBL producing Klebsiella pneumoniae 260 isolate infected thigh infection model ICR mouse; type: functional, Thigh muscle; in short: as §1
[34] = test system: Klebsiella pneumoniae; assay: Antimicrobial activity against ESBL producing Klebsiella pneumoniae 101 isolate infected thigh infection model ICR mouse; type: functional, Thigh muscle; in short: as §1
[35] = test system: Klebsiella pneumoniae; assay: Antimicrobial activity against ESBL producing Klebsiella pneumoniae 258 isolate infected thigh infection model ICR mouse; type: functional, Thigh muscle; in short: as §1
[36] = test system: Klebsiella pneumoniae; assay: Antimicrobial activity against ESBL producing Klebsiella pneumoniae 225 isolate infected thigh infection model ICR mouse; type: functional, Thigh muscle; in short: as §1
[37] = test system: Klebsiella pneumoniae; assay: Antimicrobial activity against ESBL producing Klebsiella pneumoniae 257 isolate; type: functional
[38] = test system: Escherichia coli; assay: Antimicrobial activity against ESBL producing Escherichia coli 318 isolate infected thigh infection model ICR mouse; type: functional, Thigh muscle; in short: as §1
[39] = test system: Escherichia coli; assay: Antimicrobial activity against Escherichia coli ATCC 25922 isolate; type: functional
[40] = test system: Klebsiella pneumoniae; assay: Antimicrobial activity against ESBL producing Klebsiella pneumoniae 225 isolate; type: functional
[41] = test system: Escherichia coli; assay: Antimicrobial activity against ESBL producing Escherichia coli 312 isolate infected thigh infection model ICR mouse; type: functional, Thigh muscle; in short: as §1
[42] = test system: Klebsiella pneumoniae; assay: Antimicrobial activity against ESBL producing Klebsiella pneumoniae 255 isolate infected thigh infection model ICR mouse; type: functional, Thigh muscle; in short: as §1
[43] = test system: Escherichia coli; assay: Antimicrobial activity against ESBL producing Escherichia coli 311 isolate; type: functional
[44] = test system: Escherichia coli; assay: Antimicrobial activity against ESBL producing Escherichia coli 310 isolate; type: functional
[45] = test system: Klebsiella pneumoniae; assay: Antimicrobial activity against ESBL producing Klebsiella pneumoniae 259 isolate; type: functional
[46] = test system: Escherichia coli; assay: Antimicrobial activity against ESBL producing Escherichia coli 322 isolate; type: functional
[47] = test system: Klebsiella pneumoniae; assay: Antimicrobial activity against ESBL producing Klebsiella pneumoniae 268 isolate infected thigh infection model ICR mouse; type: functional, Thigh muscle; in short: as §1
[48] = test system: Klebsiella pneumoniae; assay: Antimicrobial activity against ESBL producing Klebsiella pneumoniae 268 isolate; type: functional
[49] = test system: Klebsiella pneumoniae; assay: Antimicrobial activity against ESBL producing Klebsiella pneumoniae 230 isolate; type: functional
[50] = test system: Escherichia coli; assay: Antimicrobial activity against ESBL producing Escherichia coli 243 isolate infected thigh infection model ICR mouse; type: functional, Thigh muscle; in short: as §1
[51] = test system: Escherichia coli; assay: Antimicrobial activity against ESBL producing Escherichia coli 310 isolate infected thigh infection model ICR mouse; type: functional, Thigh muscle; in short: as §1
[52] = test system: Klebsiella pneumoniae; assay: Antimicrobial activity against ESBL producing Klebsiella pneumoniae 256 isolate infected thigh infection model ICR mouse; type: functional, Thigh muscle; in short: as §1
[53] = test system: Escherichia coli; assay: Antimicrobial activity against Escherichia coli 120 isolate infected thigh infection model ICR mouse; type: functional, Thigh muscle; in short: as §1
[54] = test system: Escherichia coli; assay: Antimicrobial activity against ESBL producing Escherichia coli 130 isolate; type: functional
[55] = test system: Klebsiella pneumoniae; assay: Antimicrobial activity against ESBL producing Klebsiella pneumoniae 257 isolate infected thigh infection model ICR mouse; type: functional, Thigh muscle; in short: as §1
[56] = test system: Klebsiella pneumoniae; assay: Antimicrobial activity against ESBL producing Klebsiella pneumoniae 259 isolate infected thigh infection model ICR mouse; type: functional, Thigh muscle; in short: as §1
[57] = test system: Klebsiella pneumoniae; assay: Antimicrobial activity against ESBL producing Klebsiella pneumoniae 254 isolate infected thigh infection model ICR mouse; type: functional, Thigh muscle; in short: as §1
[58] = test system: Klebsiella pneumoniae; assay: Antimicrobial activity against ESBL producing Klebsiella pneumoniae 262 isolate infected thigh infection model ICR mouse; type: functional, Thigh muscle; in short: as §1
[59] = test system: Escherichia coli; assay: Antimicrobial activity against ESBL producing Escherichia coli 320 isolate infected thigh infection model ICR mouse; type: functional, Thigh muscle; in short: as §1
[60] = test system: Klebsiella pneumoniae; assay: Antimicrobial activity against ESBL producing Klebsiella pneumoniae 265 isolate; type: functional
[61] = test system: Klebsiella pneumoniae; assay: Antimicrobial activity against ESBL producing Klebsiella pneumoniae 264 isolate infected thigh infection model ICR mouse; type: functional, Thigh muscle; in short: as §1
[62] = test system: Klebsiella pneumoniae; assay: Antimicrobial activity against ESBL producing Klebsiella pneumoniae 261 isolate infected thigh infection model ICR mouse; type: functional, Thigh muscle; in short: as §1
[63] = test system: Escherichia coli; assay: Antimicrobial activity against ESBL producing Escherichia coli 315 isolate; type: functional
[64] = test system: Escherichia coli; assay: Antimicrobial activity against ESBL producing Escherichia coli 312 isolate; type: functional
[65] = test system: Klebsiella pneumoniae; assay: Antimicrobial activity against ESBL producing Klebsiella pneumoniae 263 isolate infected thigh infection model ICR mouse; type: functional, Thigh muscle; in short: as §1
[66] = test system: Klebsiella pneumoniae; assay: Antimicrobial activity against ESBL producing Klebsiella pneumoniae 60 isolate; type: functional

C[C@@H](O)[C@H]1C(=O)N2C(C(=O)O)=C(S[C@@H]3CN[C@H](C(=O)N(C)C)C3)[C@H](C)[C@H]12 [MEROPENEM]
MIC [1]: 0.047 µg/mL (≈ 0.123 µM)
fT>MIC [2]: 93%
fT>MIC [3]: 80%
MIC [4]: 2 µg/mL (≈ 5.22 µM)
fT>MIC [5]: 85%
MIC [6]: 0.047 µg/mL (≈ 0.123 µM)
fT>MIC [7]: 85%
fT>MIC [8]: 93%
MIC [9]: 0.03 µg/mL (≈ 0.0782 µM)
fT>MIC [10]: 85%
fT>MIC [11]: 88%
fT>MIC [12]: 70%
MIC [13]: 0.094 µg/mL (≈ 0.245 µM)
MIC [14]: 4 µg/mL (≈ 10.4 µM)
MIC [15]: 0.5 µg/mL (≈ 1.3 µM)
MIC [16]: 0.5 µg/mL (≈ 1.3 µM)
MIC [17]: 2 µg/mL (≈ 5.22 µM)
fT>MIC [18]: 58%
MIC [19]: 1 µg/mL (≈ 2.61 µM)
fT>MIC [20]: 85%
fT>MIC [21]: 85%
MIC [22]: 8 µg/mL (≈ 20.9 µM)
MIC [23]: 2 µg/mL (≈ 5.22 µM)
MIC [24]: 0.047 µg/mL (≈ 0.123 µM)
fT>MIC [25]: 90%
MIC [26]: 0.094 µg/mL (≈ 0.245 µM)
MIC [27]: 32 µg/mL (≈ 83.4 µM)
fT>MIC [28]: 93%
MIC [29]: 8 µg/mL (≈ 20.9 µM)
MIC [30]: 0.032 µg/mL (≈ 0.0834 µM)
MIC [31]: 0.03 µg/mL (≈ 0.0782 µM)
MIC [32]: 0.25 µg/mL (≈ 0.652 µM)
fT>MIC [33]: 75%
fT>MIC [34]: 85%
fT>MIC [35]: 45%
fT>MIC [36]: 90%
MIC [37]: 4 µg/mL (≈ 10.4 µM)
fT>MIC [38]: 90%
MIC [39]: 0.03 µg/mL (≈ 0.0782 µM)
MIC [40]: 0.047 µg/mL (≈ 0.123 µM)
fT>MIC [41]: 90%
fT>MIC [42]: 65%
MIC [43]: 0.75 µg/mL (≈ 1.96 µM)
MIC [44]: 0.047 µg/mL (≈ 0.123 µM)
MIC [45]: 2 µg/mL (≈ 5.22 µM)
MIC [46]: 0.032 µg/mL (≈ 0.0834 µM)
fT>MIC [47]: 85%
MIC [48]: 0.125 µg/mL (≈ 0.326 µM)
MIC [49]: 0.094 µg/mL (≈ 0.245 µM)
fT>MIC [50]: 90%
fT>MIC [51]: 90%
fT>MIC [52]: 18%
fT>MIC [53]: 93%
MIC [54]: 0.125 µg/mL (≈ 0.326 µM)
fT>MIC [55]: 45%
fT>MIC [56]: 58%
fT>MIC [57]: 58%
fT>MIC [58]: 30%
fT>MIC [59]: 93%
MIC [60]: 0.125 µg/mL (≈ 0.326 µM)
fT>MIC [61]: 75%
fT>MIC [62]: 5%
MIC [63]: 0.094 µg/mL (≈ 0.245 µM)
MIC [64]: 0.047 µg/mL (≈ 0.123 µM)
fT>MIC [65]: 58%
MIC [66]: 0.064 µg/mL (≈ 0.167 µM)
